pIC50: −log10 of the molar value. In brackets after ≈: the same amount, converted by molar mass.
How the values were obtained:
[1] = target: T1, Quinolone resistance protein NorA (Staphylococcus aureus) (UniProt P0A0J7); experiment: Inhibition of NorA efflux pump in Staphylococcus aureus 1199B assessed as reduction in EtBr efflux at 50 uM incubated for 20 mins measured for 5 mins by real-time fluorometric analysis
T1 sequence (whole entry): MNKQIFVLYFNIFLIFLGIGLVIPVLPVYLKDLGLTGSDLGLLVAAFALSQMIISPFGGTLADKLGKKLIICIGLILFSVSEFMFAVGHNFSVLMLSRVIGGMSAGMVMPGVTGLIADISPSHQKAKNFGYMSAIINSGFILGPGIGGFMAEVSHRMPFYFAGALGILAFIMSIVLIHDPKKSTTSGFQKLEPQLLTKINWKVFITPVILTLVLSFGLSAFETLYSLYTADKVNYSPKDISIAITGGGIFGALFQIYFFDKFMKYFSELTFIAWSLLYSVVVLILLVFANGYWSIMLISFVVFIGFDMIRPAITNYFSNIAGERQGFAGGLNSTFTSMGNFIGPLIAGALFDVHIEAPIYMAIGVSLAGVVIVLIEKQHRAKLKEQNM
Outline: (§1)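 SA-1199B (norA-overexpressing) grown overnight in cation-supplemented Mueller-Hinton broth, diluted 25-fold and grown at 35 °C to OD600 0.7–0.8. Loaded with EtBr 25 µM plus CCCP 100 µM (final), then resuspended in fresh broth. Fluorescence read at ex 485/em 645 nm for 5 min, ± compound. Efflux inhibition in % relative to untreated cells; screened at 50 µM. IC50 from concentration series; triplicate, two technical replicates each.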

Staphylococcus aureus = experiment: Antimicrobial activity against Staphylococcus aureus 1199B by microdilution method; type: functional
Outline: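 MIC by broth microdilution following CLSI guidelines against S. aureus SA-1199B, a strain that overexpresses norA. Run on compounds giving at least 80% EtBr efflux inhibition and on selected weaker ones.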

[2] = target: T2, Quinolone resistance protein NorA (Staphylococcus aureus, UniProt P0A0J7); experiment: Inhibition of NorA efflux pump in Staphylococcus aureus 1199B assessed as reduction in EtBr efflux incubated for 20 mins measured for 5 mins by real-time fluorometric analysis; outline: as §1
T2 sequence (P0A0J7 whole entry): T1 sequence (whole entry)

Liver microsome [3] = experiment: Drug level in human liver microsomes treated with Ethyl 5-(3-Aminopropoxy)-1-benzyl-2-methyl-(1H)-indole-3-carboxylate at 10 uM preincubated for 5 mins followed by NADPH addition measured after 30 mins by HPLC-MS/MS analysis; type: ADME; settings: 0.5 h
Outline: (§2)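 Human liver microsomes at 0.5 mg protein/ml in 100 mM potassium phosphate pH 7.4. Substrate at 10 µM final, pre-incubated 5 min at 37 °C with shaking, then started with 1 mM NADPH. Quenched at 0 and 30 min with cold acetonitrile containing labetalol internal standard. Spun 12000 g, 5 min, 4 °C; supernatant analysed by UHPLC C18 HPLC-MS/MS.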

Liver microsome [4] = experiment: Drug level in human liver microsomes treated with Ethyl 1-Benzyl-2-methyl-5-(3-(piperazin1-yl)propoxy)-(1H)-indole-3-carboxylate at 10 uM preincubated for 5 mins followed by NADPH addition measured after 30 mins by HPLC-MS/MS analysis; type: ADME; settings: 0.5 h; outline: as §2
[5] = Metabolic stability in human liver microsomes assessed as compound remaining after at 10 uM preincubated for 5 mins followed by NADPH addition measured after 30 mins by HPLC-MS/MS analysis; type: ADME; settings: read-out: Stability; outline: as §2
[6] = Solubility of the compound in D2O solution at 25 degC by 1H NMR analysis; type: physicochemical
Outline: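 1H NMR in D2O at 25 °C with TSP internal standard, following a literature procedure.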

Liver microsome [7] = experiment: Drug level in human liver microsomes treated with Ethyl 1-Benzyl-2-methyl-5-(2-(piperazin-1-yl)ethoxy)-1H-indole-3-carboxylate at 10 uM preincubated for 5 mins followed by NADPH addition measured after 30 mins by HPLC-MS/MS analysis; type: ADME; settings: 0.5 h; outline: as §2
Liver microsome [8] = experiment: Drug level in human liver microsomes treated with Ethyl 1-benzyl-2-methyl-5-(3-(piperidin-1-yl)propoxy)-1H-indole-3-carboxylate at 10 uM preincubated for 5 mins followed by NADPH addition measured after 30 mins by HPLC-MS/MS analysis; type: ADME; settings: 0.5 h; outline: as §2
Liver microsome [9] = experiment: Drug level in human liver microsomes treated with Ethyl 1-(2-Methoxybenzyl)-2-methyl-5-(3-(piperidin-1-yl)-propoxy)-1H-indole-3-carboxylate at 10 uM preincubated for 5 mins followed by NADPH addition measured after 30 mins by HPLC-MS/MS analysis; type: ADME; settings: 0.5 h; outline: as §2
[10] = target: T1, Quinolone resistance protein NorA (Staphylococcus aureus); experiment: Inhibition of NorA efflux pump in Staphylococcus aureus assessed as potentiation of ciprofloxacin-mediated antibacterial activity at 1.5 ug/ml relative to control

Row | SMILES | inhibition [1] | MIC (Staphylococcus aureus) | pIC50 [2] | other results
1 | CCOC(=O)c1c(C)n(Cc2ccccc2)c2ccc(OCCCCN3CCNCC3)cc12 | 71.9% | > 100 µg/mL | – | –
2 | CCOC(=O)c1c(C)n(Cc2ccccc2)c2ccc(OCC(CF)N3CCCCC3)cc12 (configuration not stated) | 38.5% | > 100 µg/mL | – | –
3 | CCOC(=O)c1c(C)n(Cc2ccc(OC)cc2)c2ccc(OCCCN3CCCCC3)cc12 | 77.7% | > 100 µg/mL | 5.15 | –
4 | CCOC(=O)c1c(C)n(Cc2ccccc2)c2ccc(OCCCN3CCOCC3)cc12 | 98.6% | > 100 µg/mL | 4.97 | –
5 | CCOC(=O)c1c(C)n(Cc2ccccc2)c2ccc(OCC(N)CO)cc12 (configuration not stated) | 100% | > 100 µg/mL | 4.98 | –
6 | CCOC(=O)c1c(C)n(Cc2ccccc2F)c2ccc(OCCCN3CCCCC3)cc12 | 89% | > 100 µg/mL | 5.32 | –
7 | CCOC(=O)c1c(C)n(Cc2ccccc2)c2ccc(OCCN3CCN(C)CC3)cc12 | 99.7% | > 100 µg/mL | 5.00 | –
8 | CCOC(=O)Cc1c(C)n(Cc2ccccc2)c2ccc(OCCCN3CCCCCC3)cc12 | 98.4% | 100 µg/mL (≈ 216 µM) | 5.21 | –
9 | Cc1c(C(=O)O)c2cc(OCCCN)ccc2n1Cc1ccccc1 | – | – | – | Drug metabolism (Liver microsome [3]): metabolite_detected
10 | CCOC(=O)c1c(C)n(Cc2ccccc2)c2ccc(OCCCCN)cc12 | 93.7% | 100 µg/mL (≈ 263 µM) | 5.17 | –
11 | CCOC(=O)c1c(C)n(Cc2cccc(C)c2)c2ccc(OCCCN3CCCCC3)cc12 | 70.9% | 50 µg/mL (≈ 111 µM) | 5.21 | –
12 | CCOC(=O)c1c(C)n(Cc2ccccc2)c2ccc(OCCN)cc12 | 67.7% | – | – | –
13 | Cc1c(C(=O)O)c2cc(OCCCN3CCNCC3)ccc2n1Cc1ccccc1 | – | – | – | Drug metabolism (Liver microsome [4]): metabolite_detected
14 | CCOC(=O)c1c(C)n(Cc2ccccc2[N+](=O)[O-])c2ccc(OCCCN3CCCCC3)cc12 | 91.8% | > 100 µg/mL | 5.20 | remaining at 0.5 h, 10 µM [5]: 89%; solubility [6]: 14 µM (≈ 6.71 µg/mL)
15 | CCOC(=O)c1c(C)n(Cc2cccc(OC)c2)c2ccc(OCCCN3CCCCC3)cc12 | 77.1% | > 100 µg/mL | 5.14 | –
16 | CCOC(=O)c1c(C)n(Cc2ccccc2)c2ccc(O)cc12 | 1% | > 100 µg/mL | – | –
17 | CCOC(=O)c1c(C)[nH]c2ccc(OCCN3CCNCC3)cc12 | – | – | – | Drug metabolism (Liver microsome [7]): metabolite_detected
18 | CCOC(=O)c1c(C)n(Cc2ccccc2)c2ccc(OCC(O)CN)cc12 (configuration not stated) | 100% | > 100 µg/mL | 4.77 | –
19 | CCOC(=O)c1c(C)n(Cc2ccccc2)c2ccc(C(F)(F)F)cc12 | 36.6% | – | – | –
20 | CCOC(=O)c1c(C)n(Cc2ccc([N+](=O)[O-])cc2)c2ccc(OCCCN3CCCCC3)cc12 | 89.9% | > 100 µg/mL | 5.19 | –
21 | CCOC(=O)c1c(C)[nH]c2ccc(OCCCN3CCNCC3)cc12 | – | – | – | Drug metabolism (Liver microsome [4]): metabolite_detected
22 | CCOC(=O)c1c(C)n(Cc2ccccc2)c2ccc(OCC(O)CN3CCCCCC3)cc12 (configuration not stated) | 92.8% | 100 µg/mL (≈ 215 µM) | 5.17 | –
23 | Cc1c(C(=O)O)c2cc(OCCN3CCNCC3)ccc2n1Cc1ccccc1 | – | – | – | Drug metabolism (Liver microsome [7]): metabolite_detected
24 | Cc1cc2cc(OCCCN3CCCCC3)ccc2n1Cc1ccccc1 | 95.6% | 0.63 µg/mL (≈ 1.74 µM) | 5.18 | remaining at 0.5 h, 10 µM [5]: 100%; solubility [6]: 70 µM (≈ 25.4 µg/mL)
25 | CCOC(=O)c1c(C)n(Cc2ccccc2)c2ccc(OCCN(C)C)cc12 | 98.2% | > 100 µg/mL | 4.65 | –

Row | SMILES | inhibition [1] | MIC (Staphylococcus aureus) | pIC50 [2] | other results
26 | CCOC(=O)c1c(C)n(Cc2ccccc2)c2ccc(OCCCN3CCC(F)(F)CC3)cc12 | 25.9% | – | – | –
27 | CCOC(=O)c1c(C)n(Cc2cccc([N+](=O)[O-])c2)c2ccc(OCCCN3CCCCC3)cc12 | 85.1% | > 100 µg/mL | 5.36 | –
28 | CCOC(=O)c1c(C)n(Cc2cccc(C(F)(F)F)c2)c2ccc(OCCCN3CCCCC3)cc12 | 12.9% | > 100 µg/mL | 4.85 | –
29 | CCOC(=O)c1c(C)n(Cc2ccc(C(F)(F)F)cc2)c2ccc(OCCCN3CCCCC3)cc12 | 77.7% | > 100 µg/mL | 4.85 | –
30 | CCOC(=O)c1c(C)n(CCc2ccccc2)c2ccc(OCCCN3CCCCC3)cc12 | 99.3% | > 100 µg/mL | 4.86 | –
31 | CCOC(=O)c1c(C)[nH]c2ccc(OCCCN3CCCCC3)cc12 | 34.2% | – | – | Drug metabolism (Liver microsome [8]): metabolite_detected; Drug metabolism (Liver microsome [9]): metabolite_detected
32 | CCOC(=O)c1c(C)n(Cc2ccccc2)c2ccc([N+](=O)[O-])cc12 | 9.1% | – | – | –
33 | CCOC(=O)c1c(C)n(Cc2ccccc2)c2ccc(OCCc3ccccc3)cc12 | 4.7% | > 100 µg/mL | – | –
34 | CCOC(=O)c1c(C)n(Cc2ccccc2)c2ccc(OCCCN3CCN(C)CC3)cc12 | 100% | > 100 µg/mL | 4.92 | –
35 | CCOC(=O)c1c(C)n(Cc2ccccc2)c2ccc(OCCCNCc3ccccc3)cc12 | 45.4% | – | – | –
36 | CCOC(=O)c1c(C)n(Cc2ccc(C)cc2)c2ccc(OCCCN3CCCCC3)cc12 | 58.3% | 25 µg/mL (≈ 55.7 µM) | 5.17 | –
37 | CCOC(=O)c1c(C)n(Cc2ccc(F)cc2)c2ccc(OCCCN3CCCCC3)cc12 | 91.1% | > 100 µg/mL | 5.06 | –
38 | CCOC(=O)c1c(C)n(Cc2ccccc2)c2ccc(OCCN3CCCCC3)cc12 | 100% | > 100 µg/mL | 4.94 | –
39 | Cc1c(C(=O)O)c2cc(OCCCN3CCCCC3)ccc2n1Cc1ccccc1 | 0% | – | – | Drug metabolism (Liver microsome [8]): metabolite_detected
40 | CCOC(=O)c1c(C)[nH]c2ccc(OCCCN)cc12 | – | – | – | Drug metabolism (Liver microsome [3]): metabolite_detected
41 | CCOC(=O)c1c(C)n(Cc2ccccc2O)c2ccc(OCCCN3CCCCC3)cc12 | – | – | – | Drug metabolism (Liver microsome [9]): metabolite_detected
42 | O=[N+]([O-])c1ccc2[nH]c(-c3ccccc3)cc2c1 | – | – | – | fold change (FC) [10]: 4
43 | CCOC(=O)c1c(C)n(Cc2ccccc2)c2ccc(OCC(O)CN3CCCCC3)cc12 (configuration not stated) | 99.3% | > 100 µg/mL | 5.24 | –
44 | CCOC(=O)c1c(C)n(Cc2ccccc2)c2ccc(OCCCN3CCCCCC3)cc12 | 77.4% | > 100 µg/mL | – | –
45 | CCOC(=O)c1c(C)n(Cc2ccccc2)c2ccc(OCC(O)CN3CCOCC3)cc12 (configuration not stated) | 99% | > 100 µg/mL | 4.77 | –
46 | CCOC(=O)c1c(C)n(Cc2ccccc2)c2ccc(OC(C)=O)cc12 | 20.4% | – | – | –
47 | CCOC(=O)c1c(C)n(Cc2ccccc2C)c2ccc(OCCCN3CCCCC3)cc12 | 54% | 25 µg/mL (≈ 55.7 µM) | 5.32 | –
48 | CCOC(=O)c1c(C)n(Cc2ccccc2)c2ccc(OCCN3CCOCC3)cc12 | 90.9% | > 100 µg/mL | 4.77 | –
49 | CCOC(=O)c1c(C)n(Cc2cccc(F)c2)c2ccc(OCCCN3CCCCC3)cc12 | 89.7% | > 100 µg/mL | 5.21 | –
